Test results reported in ChEMBL document CHEMBL1142019, “Design and synthesis of novel 9-substituted-7-aryl-3,4,5,6-tetrahydro-2H-pyrido[4,3-b]- and [2,3-b]-1,5-oxazocin-6-ones as NK(1) antagonists” (2005).

Key:
Rattus norvegicus = species on record: Rattus norvegicus; assay: Metabolic stability expressed as the remaining ratio of compound in rat microsomes after incubation in a shaking water bath for 1 hour; type: functional
How it was run: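 Compound incubated with rat microsomes for 60 min at 37 °C in a shaking water bath. Stability is reported as the remaining ratio, the percentage of parent compound left.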

[1] = target: Substance-P receptor (Cavia porcellus) (UniProt P30547); assay: Antagonist activity against tachykinin receptor 1 activity in guinea pig ileum in vitro; type: functional, tissue-based
Sequence of Substance-P receptor (Cavia porcellus) (P30547 whole entry): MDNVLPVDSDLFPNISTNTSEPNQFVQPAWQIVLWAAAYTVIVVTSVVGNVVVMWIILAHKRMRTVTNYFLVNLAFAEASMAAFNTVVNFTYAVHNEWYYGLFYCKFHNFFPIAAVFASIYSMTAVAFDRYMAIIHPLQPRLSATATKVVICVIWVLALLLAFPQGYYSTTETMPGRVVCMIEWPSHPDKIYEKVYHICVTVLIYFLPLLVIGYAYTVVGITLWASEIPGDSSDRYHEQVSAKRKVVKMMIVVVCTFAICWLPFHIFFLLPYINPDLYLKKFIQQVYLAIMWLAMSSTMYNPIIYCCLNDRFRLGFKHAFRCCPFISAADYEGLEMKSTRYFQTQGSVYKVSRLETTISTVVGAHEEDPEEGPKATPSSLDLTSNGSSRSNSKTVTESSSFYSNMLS
How it was run: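 Isolated guinea pig ileum preparation; NK1 antagonism expressed as a K_B value.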

[2] = Effective bladder capacity increasing effect of compound (0.3 mg/kg i.v.) expressed as the ratio of increase in effective bladder capacity compared to saline treated animals in vivo; type: functional, Cavia porcellus; conditions: in the assay text read “compared with the predrug values” for “compared to saline treated animals”
How it was run: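 Spinalized guinea pigs given test agent iv at 0.3 mg/kg. Effective bladder capacity was the volume of saline injected into the bladder. The result is the ratio of the increase in effective bladder capacity relative to each animal's predrug value.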

Compound	Remaining ratio (Rattus norvegicus)	Kb [1]	Effect [2]
FC(F)(F)c1cc(COc2cccnc2-c2ccccc2)cc(C(F)(F)F)c1	9%	25.7 nM	
Cc1ccccc1-c1cc(N2CCC(N3CCCC3)CC2)nc2c1C(=O)N(Cc1cc(C(F)(F)F)cc(C(F)(F)F)c1)CCCO2	100%	0.21 nM	24.2%
O=C1c2c(-c3ccccc3Cl)cc(N3CCC(N4CCCC4)CC3)nc2OCCCN1Cc1cc(C(F)(F)F)cc(C(F)(F)F)c1	89%	0.207 nM	
Cc1ccc(-c2c3n(c(=O)c4ncccc24)CC[C@@H](C)CN(Cc2cc(C(F)(F)F)cc(C(F)(F)F)c2)C3=O)cc1			12%
CN(Cc1cc(C(F)(F)F)cc(C(F)(F)F)c1)C(=O)c1ccc(N2CCOCC2)nc1-c1ccccc1	100%	129 nM	
CN1CCN(c2cc(-c3ccccc3)c3c(n2)OCCCN(Cc2cc(C(F)(F)F)cc(C(F)(F)F)c2)C3=O)CC1	100%	1.16 nM	
O=C1c2c(-c3ccccc3)cc(N3CCCC3)nc2OCCCN1Cc1cc(C(F)(F)F)cc(C(F)(F)F)c1	71%	13.8 nM	
O=C1c2c(-c3ccccc3)cc(N3CCOCC3)nc2OCCCN1Cc1cc(C(F)(F)F)cc(C(F)(F)F)c1	100%	2.57 nM	
O=C1c2c(-c3ccccc3)cc(N3CCCCC3)nc2OCCCN1Cc1cc(C(F)(F)F)cc(C(F)(F)F)c1	70%	13.2 nM	
CN(Cc1cc(C(F)(F)F)cc(C(F)(F)F)c1)C(=O)c1cccnc1-c1ccccc1	70%	151 nM	
COc1cc(N2CCOCC2)nc(-c2ccccc2)c1C(=O)N(C)Cc1cc(C(F)(F)F)cc(C(F)(F)F)c1	100%	26.3 nM	
O=C1c2c(ccnc2-c2ccccc2)OCCCN1Cc1cc(C(F)(F)F)cc(C(F)(F)F)c1	100%	69.2 nM	
O=C1c2c(-c3ccccc3)cc(N3CCC(N4CCCC4)CC3)nc2OCCCN1Cc1cc(C(F)(F)F)cc(C(F)(F)F)c1	86%	0.224 nM	
O=C1c2c(-c3ccccc3F)cc(N3CCC(N4CCCC4)CC3)nc2OCCCN1Cc1cc(C(F)(F)F)cc(C(F)(F)F)c1	100%	0.382 nM	
Cc1ccccc1-c1nc(N2CCC(N3CCCC3)CC2)cc2c1C(=O)N(Cc1cc(C(F)(F)F)cc(C(F)(F)F)c1)CCCO2	100%		3.97%
O=C1c2c(cc(N3CCOCC3)nc2-c2ccccc2)OCCCN1Cc1cc(C(F)(F)F)cc(C(F)(F)F)c1	100%	2.63 nM	
O=C1c2c(-c3ccccc3)cc(N3CCC(N4CCCCC4)CC3)nc2OCCCN1Cc1cc(C(F)(F)F)cc(C(F)(F)F)c1	100%	2.34 nM	
